Reference: ChEMBL document CHEMBL1221233, “4''-O-(omega-Quinolylamino-alkylamino)propionyl derivatives of selected macrolides with the activity against the key erythromycin resistant respiratory pathogens” (2010)
In brackets after ≈: the same amount, converted by molar mass.

Experiments:
Assay type in all cases: functional
[1] = tested on: Streptococcus pneumoniae; assay: Antibacterial activity against inducible resistance to macrolide and constitutive resistance to lincosamide Streptococcus pneumoniae 134 GR M by broth microdilution method
Procedure, shortened: (§1)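 MIC by CLSI broth microdilution. In the streptococcal medium, 5% horse serum replaced lysed blood. Compounds were tested as two-fold serial dilutions. Strains were first grown on Columbia agar with 5% sheep blood. The MIC was read as the lowest concentration inhibiting growth.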

[2] = tested on: Streptococcus pyogenes; assay: Antibacterial activity against constitutive MLS resistance sStreptococcus pyogenes 166 GR-Micro by broth microdilution method; procedure, shortened: as §1
[3] = tested on: Streptococcus pyogenes; assay: Antibacterial activity against efflux-mediated macrolide-resistance Streptococcus pyogenes 2 Finland by broth microdilution method; procedure, shortened: as §1
[4] = tested on: Staphylococcus aureus; assay: Antibacterial activity against inducible resistance to macrolide, licosamide and streptogramin Staphylococcus aureus 90256 by broth microdilution method
Procedure, shortened: (§2)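 Staphylococci were grown on Mueller-Hinton agar and then tested by CLSI-guideline broth microdilution against two-fold serial dilutions of compound. The result was recorded as the minimum inhibitory concentration.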

[5] = tested on: Haemophilus influenzae; assay: Antibacterial activity against Haemophilus influenzae ATCC 49247 by broth microdilution method
Procedure, shortened: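 MIC by broth microdilution following CLSI guidelines, expressed in units of lg/mL. Twofold dilutions prepared in 96-well plates. H. influenzae grown on Mueller-Hinton chocolate agar before testing.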

[6] = tested on: Staphylococcus aureus; assay: Antibacterial activity against efflux-mediated macrolide-resistance Staphylococcus aureus PK1 by broth microdilution method; procedure, shortened: as §2
[7] = tested on: Streptococcus pneumoniae; assay: Antibacterial activity against constitutive MLS resistance Streptococcus pneumoniae 58 by broth microdilution method; procedure, shortened: as §1
[8] = tested on: Streptococcus pneumoniae; assay: Antibacterial activity against efflux-mediated macrolide-resistance Streptococcus pneumoniae Ci137 by broth microdilution method; procedure, shortened: as §1

Structure (SMILES) | MIC [1] [µg/mL] | MIC [2] [µg/mL] | MIC [3] [µg/mL] | MIC [4] [µg/mL] | MIC [5] [µg/mL] | MIC [6] [µg/mL] | MIC [7] [µg/mL] | MIC [8] [µg/mL]
CC[C@H]1OC(=O)[C@H](C)[C@@H](O[C@H]2C[C@@](C)(OC)[C@@H](OC(=O)CCNCCNc3ccc4c(=O)c(C(=O)O)cn(C5CC5)c4c3)[C@H](C)O2)[C@H](C)[C@@H](O[C@@H]2O[C@H](C)C[C@H](N(C)C)[C@H]2O)[C@](C)(O)C[C@@H](C)C(=O)[C@H](C)[C@@H](O)[C@]1(C)O | ≤ 0.125 | ≤ 0.125 | ≤ 0.125 | 8 (≈ 7.44 µM) | 2 (≈ 1.86 µM) | 8 (≈ 7.44 µM) | ≤ 0.125 | ≤ 0.125
CC[C@H]1OC(=O)[C@H](C)[C@@H](O[C@H]2C[C@@](C)(OC)[C@@H](OC(=O)CCNCCCCNc3ccc4c(=O)c(C(=O)O)cn(C)c4c3)[C@H](C)O2)[C@H](C)[C@@H](O[C@@H]2O[C@H](C)C[C@H](N(C)C)[C@H]2O)[C@](C)(O)C[C@@H](C)C(=O)[C@H](C)[C@@H](O)[C@]1(C)O | 2 (≈ 1.86 µM) | 16 (≈ 14.9 µM) | 0.25 (≈ 0.232 µM) | > 32 | > 32 | 4 (≈ 3.71 µM) | 4 (≈ 3.71 µM) | 4 (≈ 3.71 µM)
CC[C@H]1OC(=O)[C@H](C)[C@@H](O[C@H]2C[C@@](C)(OC)[C@@H](OC(=O)CCNCCNc3ccc4c(=O)c(C(=O)O)cn(C)c4c3)[C@H](C)O2)[C@H](C)[C@@H](O[C@@H]2O[C@H](C)C[C@H](N(C)C)[C@H]2O)[C@](C)(O)C[C@@H](C)CN(C)[C@H](C)[C@@H](O)[C@]1(C)O | ≤ 0.125 | ≤ 0.125 | ≤ 0.125 | 4 (≈ 3.76 µM) | 8 (≈ 7.52 µM) | 2 (≈ 1.88 µM) | ≤ 0.125 | ≤ 0.125
CC[C@H]1OC(=O)[C@H](C)[C@@H](O[C@H]2C[C@@](C)(OC)[C@@H](OC(=O)CCNCCNc3ccc4c(=O)c(C(=O)O)cn(CC)c4c3)[C@H](C)O2)[C@H](C)[C@@H](O[C@@H]2O[C@H](C)C[C@H](N(C)C)[C@H]2O)[C@](C)(O)C[C@@H](C)CN(C)[C@H](C)[C@@H](O)[C@]1(C)O | ≤ 0.125 | ≤ 0.125 | ≤ 0.125 | 4 (≈ 3.71 µM) | 4 (≈ 3.71 µM) | 2 (≈ 1.85 µM) | ≤ 0.125 | ≤ 0.125
CC[C@H]1OC(=O)[C@H](C)[C@@H](O[C@H]2C[C@@](C)(OC)[C@@H](OC(=O)CCNCCNc3ccc4c(=O)c(C(=O)O)cn(C5CC5)c4c3)[C@H](C)O2)[C@H](C)[C@@H](O[C@@H]2O[C@H](C)C[C@H](N(C)C)[C@H]2O)[C@](C)(O)C[C@@H](C)CN(C)[C@H](C)[C@@H](O)[C@]1(C)O | ≤ 0.125 | ≤ 0.125 | ≤ 0.125 | 2 (≈ 1.83 µM) | 4 (≈ 3.67 µM) | 1 (≈ 0.917 µM) | ≤ 0.125 | ≤ 0.125
CC[C@H]1OC(=O)[C@H](C)[C@@H](O[C@H]2C[C@@](C)(OC)[C@@H](OC(=O)CCNCCNc3ccc4c(=O)c(C(=O)O)cn(C)c4c3)[C@H](C)O2)[C@H](C)[C@@H](O[C@@H]2O[C@H](C)C[C@H](N(C)C)[C@H]2O)[C@](C)(O)C[C@@H](C)NC(=O)[C@H](C)[C@@H](O)[C@]1(C)O | 1 (≈ 0.94 µM) | 0.5 (≈ 0.47 µM) | 2 (≈ 1.88 µM) | 32 (≈ 30.1 µM) | 16 (≈ 15 µM) | 4 (≈ 3.76 µM) | 1 (≈ 0.94 µM) | 1 (≈ 0.94 µM)
CC[C@H]1OC(=O)[C@H](C)[C@@H](O[C@H]2C[C@@](C)(OC)[C@@H](OC(=O)CCNCCNc3ccc4c(=O)c(C(=O)O)cn(C5CC5)c4c3)[C@H](C)O2)[C@H](C)[C@@H](O[C@@H]2O[C@H](C)C[C@H](N(C)C)[C@H]2O)[C@](C)(O)C[C@@H](C)NC(=O)[C@H](C)[C@@H](O)[C@]1(C)O | 64 (≈ 58.7 µM) | 32 (≈ 29.3 µM) | ≤ 0.125 | 64 (≈ 58.7 µM) | 8 (≈ 7.34 µM) | 64 (≈ 58.7 µM) | 32 (≈ 29.3 µM) | ≤ 0.125
CC[C@H]1OC(=O)[C@H](C)[C@@H](O[C@H]2C[C@@](C)(OC)[C@@H](OC(=O)CCNCCCCNc3ccc4c(=O)c(C(=O)O)cn(C)c4c3)[C@H](C)O2)[C@H](C)[C@@H](O[C@@H]2O[C@H](C)C[C@H](N(C)C)[C@H]2O)[C@](C)(O)C[C@@H](C)NC(=O)[C@H](C)[C@@H](O)[C@]1(C)O | 16 (≈ 14.6 µM) | 32 (≈ 29.3 µM) | 8 (≈ 7.32 µM) | > 32 | > 32 | 16 (≈ 14.6 µM) | 32 (≈ 29.3 µM) | 4 (≈ 3.66 µM)
CC[C@H]1OC(=O)[C@H](C)[C@@H](O[C@H]2C[C@@](C)(OC)[C@@H](OC(=O)CCNCCCCNc3ccc4c(=O)c(C(=O)O)cn(CC)c4c3)[C@H](C)O2)[C@H](C)[C@@H](O[C@@H]2O[C@H](C)C[C@H](N(C)C)[C@H]2O)[C@](C)(O)C[C@@H](C)NC(=O)[C@H](C)[C@@H](O)[C@]1(C)O | 8 (≈ 7.23 µM) | 32 (≈ 28.9 µM) | 8 (≈ 7.23 µM) | > 32 | > 32 | 8 (≈ 7.23 µM) | 16 (≈ 14.5 µM) | 2 (≈ 1.81 µM)
